Results published in ChEMBL document CHEMBL4130395, “Meroterpenoids with Protein Tyrosine Phosphatase 1B Inhibitory Activity from a Hyrtios sp. Marine Sponge” (J Nat Prod, 2017).
Active and inactive are the calls of the source. The calls are words filed in the database; no cut-off is given here.

Key:
[1] = test system: HL-60; experiment: Cytotoxicity against human HL60 cells at 30 uM after 48 hrs by MTS assay; format: cell-based; settings: hl-60, 48 h
Procedure, shortened: (§1)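 Cells seeded in 96-well plates and grown 24 h, then treated 48 h with compound dissolved in DMSO at a 30 μM working concentration. MTS (20 μL) added and incubated 2 h at 37 °C for viability read-out; method described as MTT assay.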

[2] = test system: HeLa; experiment: Cytotoxicity against human HeLa cells at 30 uM after 48 hrs by MTS assay; format: cell-based; procedure, shortened: as §1
[3] = target: T1, Tyrosine-protein phosphatase non-receptor type 1 (Homo sapiens, UniProt P18031); experiment: Inhibition of PTP1B (unknown origin) using p-nitrophenyl phosphate as substrate measured after 30 mins
T1 sequence (P18031 whole entry): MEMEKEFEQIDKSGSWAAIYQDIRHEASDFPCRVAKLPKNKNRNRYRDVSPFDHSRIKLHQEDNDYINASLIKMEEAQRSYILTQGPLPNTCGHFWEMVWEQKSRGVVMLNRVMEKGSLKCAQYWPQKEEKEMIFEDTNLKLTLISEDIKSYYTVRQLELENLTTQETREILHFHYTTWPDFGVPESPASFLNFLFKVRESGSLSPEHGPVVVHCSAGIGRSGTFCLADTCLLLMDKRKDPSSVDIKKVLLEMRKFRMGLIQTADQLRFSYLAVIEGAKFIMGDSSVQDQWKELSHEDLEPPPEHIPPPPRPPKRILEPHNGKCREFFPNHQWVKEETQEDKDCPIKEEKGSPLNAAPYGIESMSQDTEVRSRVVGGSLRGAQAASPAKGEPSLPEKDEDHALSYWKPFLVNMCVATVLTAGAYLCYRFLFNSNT

[4] = test system: RPMI-8226; experiment: Cytotoxicity against human RPMI8226 cells at 30 uM after 48 hrs by MTS assay; format: cell-based; settings: rpmi-8226, 48 h; procedure, shortened: as §1
[5] = test system: HepG2; experiment: Cytotoxicity against human HepG2 cells at 30 uM after 48 hrs by MTS assay; format: cell-based; settings: hepg2, 48 h; procedure, shortened: as §1
[6] = target: T2, Tyrosine-protein phosphatase non-receptor type 1 (Homo sapiens) (UniProt P18031); experiment: Inhibition of PTP1B (unknown origin) at 30 uM using p-nitrophenyl phosphate as substrate measured after 30 mins
T2 sequence (whole entry): T1 sequence (P18031 whole entry)
Procedure, shortened: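 30 nM PTP1B with 2 mM pNPP in 50 mM MOPS buffer, pH 6.5, with or without compound, 37 °C for 30 min. Stopped with 1 M NaOH; released pNP read at 405 nm absorbance. Oleanolic acid as positive control; IC50 from sigmoidal variable-slope dose-response fit.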

`C=C1CCC[C@H]2[C@](C)(Cc3c(O)c(O)cc4nc(C)oc34)[C@@H](C)CC[C@]12C` was tested, and the Activity [1] was “Non-Toxic”, the Activity [2] was “Non-Toxic” and the IC50 [3] was 4.8 µM. For the same compound, the Activity [4] was “Non-Toxic” and the Activity [5] was “Non-Toxic”.
With `C=C1CCC[C@H]2[C@]3(C)Cc4oc(=O)cc(OC)c4[C@]3(C)CC[C@]12C` the Activity [1] was “Non-Toxic”, the Activity [2] was “Non-Toxic” and the Activity [4] was “Non-Toxic”. The inhibition [6] was “inactive” and the Activity [5] was “Non-Toxic”.
In the case of `C=C1CCC[C@H]2[C@](C)(Cc3c(O)c(O)cc4ncoc34)[C@@H](C)CC[C@]12C` [NAKIJINOL B], the Activity [1] is reported as “Non-Toxic”, the Activity [2] is reported as “Non-Toxic” and the Activity [4] is reported as “Non-Toxic”. The inhibition [6] was “inactive” and the Activity [5] was “Non-Toxic”.
`C=C1CCC[C@@]23OC4=C(C[C@]2(C)[C@@H](C)CC[C@]13C)C(=O)C(OC)=CC4=O` was tested, and the Activity [1] was “Non-Toxic”, the Activity [2] was “Non-Toxic” and the Activity [4] was “Non-Toxic”. For the same compound, the inhibition [6] was “inactive” and the Activity [5] was “Non-Toxic”.
